# Experimental data reported in ChEMBL document CHEMBL5678806, “NMS-P937, an orally available, specific small-molecule polo-like kinase 1 inhibitor with antitumor activity in solid and hematologic malignancies” (Mol Cancer Ther, 2012).
# Calls of active or inactive are those of the source. The rule behind the calls is not given here.
# What was measured:
# A2780 [1] = assay: Induction of cell cycle arrest in human A2780 cells assessed as accumulation of cells in G2/M phase by measuring upregulated PLK1 expression incubated for 24 hrs by Western blotting analysis; format: functional, cell-based; conditions: dose 0.02-0.2 µmol/L
# Procedure, shortened: (§1)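 A2780 ovarian carcinoma cells treated 24 h with a range of concentrations, with DMSO and nocodazole controls. 20 µg protein extract separated by SDS-PAGE and immunoblotted with chemiluminescent detection. Probed for total and phospho-Thr210 PLK1, phospho-Ser10 histone H3, phospho-Thr199 NPM and phospho-Tyr15 CDK1. Total NPM, tubulin and total CDK1 served as loading controls.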
# A2780 [2] = assay: Induction of cell cycle arrest in human A2780 cells assessed as accumulation of cells in G2/M phase by measuring PLK1 phosphorylation on Thr210 incubated for 24 hrs by Western blotting analysis; format: functional, cell-based; conditions: dose 0.02-0.2 µmol/L; procedure, shortened: as §1
# A2780 [3] = assay: Induction of cell cycle arrest in human A2780 cells assessed as accumulation of cells in G2/M phase by measuring CDK1 phosphorylation on Tyr15 incubated for 24 hrs by Western blotting analysis; format: functional, cell-based; conditions: dose 0.02-0.2 µmol/L; procedure, shortened: as §1
# A2780 [4] = assay: Induction of cell cycle arrest in human A2780 cells assessed as accumulation of cells in G2/M phase by measuring Histone H3 phosphorylation on Ser10 incubated for 24 hrs by Western blotting analysis; format: functional, cell-based; conditions: dose 0.02-0.2 µmol/L; procedure, shortened: as §1
# A2780 [5] = assay: Induction of cell cycle arrest in human A2780 cells assessed as accumulation of cells in G2/M phase by measuring NPM phosphorylation on Thr199 incubated for 24 hrs by Western blotting analysis; format: functional, cell-based; conditions: dose 0.02-0.2 µmol/L; procedure, shortened: as §1
# [6] = target: Serine/threonine-protein kinase PLK1 (Homo sapiens) (UniProt P53350); assay: Inhibition of PLK1 in human A2780 cells assessed as increased Histone H3 phosphorylation on Ser10 by Western blotting analysis; format: cell-based
# Sequence of Serine/threonine-protein kinase PLK1 (Homo sapiens) (P53350 whole entry): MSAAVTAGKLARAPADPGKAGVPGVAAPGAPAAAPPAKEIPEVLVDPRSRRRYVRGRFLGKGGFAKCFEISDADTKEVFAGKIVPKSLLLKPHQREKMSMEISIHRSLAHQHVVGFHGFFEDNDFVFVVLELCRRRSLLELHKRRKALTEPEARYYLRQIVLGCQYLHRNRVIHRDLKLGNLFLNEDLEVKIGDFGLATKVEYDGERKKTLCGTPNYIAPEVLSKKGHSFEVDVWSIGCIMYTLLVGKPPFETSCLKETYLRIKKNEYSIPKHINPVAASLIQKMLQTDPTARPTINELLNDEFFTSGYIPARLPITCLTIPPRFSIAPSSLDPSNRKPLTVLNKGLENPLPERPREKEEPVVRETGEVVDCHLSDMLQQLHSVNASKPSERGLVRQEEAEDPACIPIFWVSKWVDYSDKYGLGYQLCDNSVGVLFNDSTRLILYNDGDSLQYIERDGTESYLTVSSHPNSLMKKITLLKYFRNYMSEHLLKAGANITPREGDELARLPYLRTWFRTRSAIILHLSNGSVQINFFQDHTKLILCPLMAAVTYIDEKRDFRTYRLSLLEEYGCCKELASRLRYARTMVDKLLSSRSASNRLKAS
# [7] = target: Serine/threonine-protein kinase PLK1 (Homo sapiens) (UniProt P53350); assay: Inhibition of PLK1 in human A2780 cells assessed as increased NPM phosphorylation on Thr199 by Western blotting analysis; format: cell-based
# [8] = target: Serine/threonine-protein kinase PLK1 (Homo sapiens) (UniProt P53350); assay: Inhibition of PLK1 in human A2780 cells assessed as decreased TCTP phosphorylation on Ser46 by Western blotting analysis; conditions: time 1.0 hrs
# [9] = Antitumor activity against human Acute myeloid leukemic cell xenografted in nu/nu mouse assessed as increase in median survival time at 75 mg/kg, iv administered for 5 days and measured after 7 days in presence of NMS-P937 (reference value: 34 days); format: functional, Leukemia cell; conditions: time 5 day
# [10] = Antitumor activity against human Acute myeloid leukemic cell xenografted in nu/nu mouse assessed as increase in median survival time at 75 mg/kg, iv administered for 5 days and measured after 7 days (reference value: 34 days); format: functional, Leukemia cell; conditions: time 5 day
# HT-29 = assay: Antitumor activity against human HT-29 cells xenografted in nu/nu mouse assessed as tumor growth inhibition at 45 mg/kg, iv administered for 4 days relative to control; format: functional; conditions: HT-29, 96 h, time 4 day, read-out: TGI
inhibition [6],inhibition [7],inhibition [8],SMILES,Activity (A2780 [1]),Activity (A2780 [2]),Activity (A2780 [3]),Activity (A2780 [4]),Activity (A2780 [5]),Time [9] [days],Time [10] [days],inhibition in vivo at 45 mg/kg (HT-29) [%]
Active,Active,Active,COC(=O)Nc1nc2cc(C(=O)c3cccs3)ccc2[nH]1,Active,Active,Active,Active,Active,,,
,,,CCc1c2c(nc3ccc(OC(=O)N4CCC(N5CCCCC5)CC4)cc13)-c1cc3c(c(=O)n1C2)COC(=O)[C@]3(O)CC [IRINOTECAN],,,,,,79,67,64
